Values joined by “and” are separate entries in the source; they are usually repeats but may differ in a detail not shown here. Identical values can stand only once.
Experiments:
Mus musculus [1] = species on record: Mus musculus; assay: Effective dose for its ability to act as B-cell mitogens (mitogenicity); Neg indicates a response lower than vehicle control; type: functional
In short: (§1)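 CBA/CaJ mouse spleen cells (1 × 10⁵/0.2 mL) exposed to graded compound concentrations, dissolved in water or DMSO and diluted in medium, for 24 h. [³H]thymidine then added for a further 24 h; incorporation by scintillation counting. ED50 and maximal response expressed relative to a concurrently run standard (loxoribine in most cases).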

Mus musculus [2] = species on record: Mus musculus; assay: Percent of maximum response was tested for its ability to act as B-cell mitogens (mitogenicity); type: functional; in short: as §1
Mus musculus [3] = species on record: Mus musculus; assay: Percent of maximum response was tested to augment the antibody response of B cells to sheep red blood cell challenge; type: functional
In short: (§2)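 CBA/CaJ spleen cells depleted of T cells with anti-T cell monoclonal antibody (1:1000, 30 min, 4 °C) then complement (37 °C, 45 min). Cultured ± 0.1% SRBC antigen in serum-containing medium with compound from zero to 10⁻³ M for 4 d. Plaque-forming cells counted in agarose with guinea pig complement. ED50 and maximal response relative to a concurrent standard.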

Mus musculus [4] = species on record: Mus musculus; assay: Augment antibody response of B cells to sheep red blood cell (SRBC) challenge (adjuvanticity); type: functional; conditions: read-out: ED50 (the source's name); in short: as §2
Mus musculus [5] = species on record: Mus musculus; assay: Ability to act as B-cell mitogens; type: functional; conditions: read-out: ED50 (the source's name); in short: as §1
YAC-1 [6] = assay: Percent of maximum response was tested for its ability to stimulate the natural killer response in murine in vitro cell assays; type: functional, Mus musculus
YAC-1 [7] = assay: Stimulation of natural killer (NK) response in Yac-1 cell line (mouse, lymphoma); Neg indicates a response lower than vehicle control; type: functional, cell-based
Mus musculus [8] = species on record: Mus musculus; assay: Tested to augment the antibody response of B cells to sheep red blood cell (SRBC) challenge (adjuvanticity); Neg indicates a response lower than vehicle control; type: functional, cell-based; in short: as §2
Mus musculus [9] = assay: In vivo natural killer cell response in splenocytes of mice injected with 2 mg intravenous dose % lysis of YAC-1 cells at effector: target ratio of 100:1; type: functional
In short: (§3)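 Mice dosed intravenously with 2 mg compound, with saline as the vehicle control. Spleens were removed 48 h later. Splenocytes were tested against 5 × 10⁴ ⁵¹Cr-labelled YAC-1 target cells in a 4-h ⁵¹Cr-release assay at four effector:target ratios. Results are mean % lysis ± one standard deviation, N = 3–5 mice per group.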

Mus musculus [10] = assay: In vivo natural killer cell response in splenocytes of mice injected with 2 mg intravenous dose % lysis of YAC-1 cells at effector: target ratio of 200:1; type: functional; in short: as §3
Mus musculus [11] = assay: In vivo natural killer cell response in splenocytes of mice injected with 2 mg intravenous dose % lysis of YAC-1 cells at effector: target ratio of 25:1; type: functional; in short: as §3
Mus musculus [12] = assay: In vivo natural killer cell response in splenocytes of mice injected with 2 mg intravenous dose % lysis of YAC-1 cells at effector: target ratio of 50:1; type: functional; in short: as §3
Mus musculus [13] = assay: In vivo natural killer cell response in splenocytes of mice injected with 2 mg parenteral dose % lysis of YAC-1 cells at effector: target ratio of 50:1; type: functional
In short: (§4)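 Each mouse received 2 mg compound, and spleens were taken at 48 h. Splenocyte NK activity was measured as specific lysis of 5 × 10⁴ ⁵¹Cr-labelled YAC-1 cells over 4 h at four effector:target ratios. Results are mean % lysis ± one standard deviation, N = 3–5 mice per group.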

Mus musculus [14] = assay: In vivo natural killer cell response in splenocytes of mice injected with 2 mg parenteral dose % lysis of YAC-1 cells at effector: target ratio of 100:1; type: functional; in short: as §4
Mus musculus [15] = assay: In vivo natural killer cell response in splenocytes of mice injected with 2 mg parenteral dose % lysis of YAC-1 cells at effector: target ratio of 200:1; type: functional; in short: as §4
YAC-1 [16] = assay: Stimulation of natural killer (NK) response in Yac-1 cell line (mouse, lymphoma); type: functional; conditions: read-out: ED50 (the source's name)
Mus musculus [17] = assay: In vivo natural killer cell response in splenocytes of mice injected with 2 mg intravenous dose. % lysis of YAC-1 cells at effector: target ratio of 100:1; type: functional; in short: as §3
Mus musculus [18] = assay: In vivo natural killer cell response in splenocytes of mice injected with 2 mg intravenous dose. % lysis of YAC-1 cells at effector: target ratio of 200:1; type: functional; in short: as §3
Mus musculus [19] = assay: In vivo natural killer cell response in splenocytes of mice injected with 2 mg parenteral dose. % lysis of YAC-1 cells at effector: target ratio of 100:1; type: functional; in short: as §4
Mus musculus [20] = assay: In vivo natural killer cell response in splenocytes of mice injected with 2 mg parenteral dose. % lysis of YAC-1 cells at effector: target ratio of 25:1; type: functional; in short: as §4
Mus musculus [21] = assay: In vivo natural killer cell response in splenocytes of mice injected with 2 mg parenteral dose. % lysis of YAC-1 cells at effector: target ratio of 50:1; type: functional; in short: as §4
Mus musculus [22] = assay: In vivo natural killer cell response in splenocytes of mice injected with 2 mg subcutaneous dose. % lysis of YAC-1 cells at effector: target ratio of 100:1; type: functional
In short: (§5)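 Mice dosed subcutaneously with 2 mg compound, with sesame oil as the vehicle control. Splenocytes were harvested 48 h after dosing and assayed in a 4-h ⁵¹Cr-release test against 5 × 10⁴ labelled YAC-1 cells at four effector:target ratios. Results are mean % lysis ± one standard deviation, 3–5 mice per group.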

Mus musculus [23] = assay: In vivo natural killer cell response in splenocytes of mice injected with 2 mg subcutaneous dose. % lysis of YAC-1 cells at effector: target ratio of 200:1; type: functional; in short: as §5
Mus musculus [24] = assay: In vivo natural killer cell response in splenocytes of mice injected with 2 mg subcutaneous dose. % lysis of YAC-1 cells at effector: target ratio of 25:1; type: functional; in short: as §5
Mus musculus [25] = assay: In vivo natural killer cell response in splenocytes of mice injected with 2 mg subcutaneous dose. % lysis of YAC-1 cells at effector: target ratio of 50:1; type: functional; in short: as §5
Mus musculus [26] = assay: In vivo natural killer cell response in splenocytes of mice injected with 2 mg intravenous dose. % lysis of YAC-1 cells at effector: target ratio of 50:1; type: functional; in short: as §3
Mus musculus [27] = species on record: Mus musculus; assay: Effective dose was tested for its ability to act as B-cell mitogens (mitogenicity); type: functional; conditions: read-out: ED50 (the source's name); in short: as §1

SMILES	ED50 (Mus musculus [1])	Max response (Mus musculus [2]) [%]	Max response (Mus musculus [3]) [%]	EC50 (Mus musculus [4]) [µM]	Max response (YAC-1 [6]) [%]	ED50 (YAC-1 [7])	ED50 (Mus musculus [8])	other results
C=CCn1c(=O)n(C2CCC(CO)C2)c2nc(N)nc(O)c21 (configuration not stated)	Negative	0	26	226	–	–	–	–
C=CCn1c(=O)n([C@H]2CO[C@@H](CO)C2)c2nc(N)nc(O)c21	–	16	10	83	0	Negative	–	EC50 (Mus musculus [5]): 272 µM
CCCCCCCCCCn1c(=O)n(C2OC(CO)[C@@H](O)[C@H]2O)c2nc(N)nc(O)c21 (some centres not stated)	Negative	0	0	–	–	–	Negative	–
C=CCn1c(=S)n(C2OC(COC(=O)c3ccccc3)[C@H]3OC(C)(C)O[C@@H]23)c2nc(N)nc(O)c21 (some centres not stated)	Negative	0	77	47	–	–	–	–
CCCn1c(=O)n(C2CCC(CO)O2)c2nc(NC(=O)C(C)(C)C)nc(O)c21 (configuration not stated)	Negative	4	19	–	0	Negative	Negative	–
Nc1nc(O)c2c(n1)n(C1OC(CO)[C@@H](O)[C@H]1O)c(=O)n2CC(=O)c1ccc(Cl)cc1 (some centres not stated)	Negative	0	23	1620	–	–	–	–
C=CCn1c(=O)n(C2C=CC(CO)O2)c2nc(N)nc(O)c21 (configuration not stated)	–	84	45	6	89	–	–	Ratio (Mus musculus [9]): 36.4; Ratio (Mus musculus [10]): 47.4; Ratio (Mus musculus [11]): 16.1; Ratio (Mus musculus [12]): 25.7; Ratio (Mus musculus [13]): 25.2; Ratio (Mus musculus [14]): 33.2 and 15.7; Ratio (Mus musculus [15]): 50.8; EC50 (Mus musculus [5]): 30 µM; EC50 (YAC-1 [16]): 11 µM
CC1OC(n2c(=O)n(C)c3c(O)nc(N)nc32)[C@H](O)[C@@H]1O (some centres not stated)	–	–	0	–	–	–	Negative	–
Cc1nc2nc3c(c(O)n2n1)n(CCN1CCCCC1)c(=O)n3C1OC(CO)[C@@H](O)[C@H]1O (some centres not stated)	Negative	0.1	1	–	0	Negative	Negative	–
C=CCn1c(=O)n(CCCCO)c2nc(N)nc(O)c21	–	16	12	–	–	–	Negative	EC50 (Mus musculus [5]): 52 µM
Nc1nc(O)c2c(n1)n(C1OC(CO)[C@@H](O)[C@H]1O)c(=O)n2CCN1CCCCC1 (some centres not stated)	Negative	0	0	–	–	–	Negative	–
Nc1nc(O)c2nc(S)n(COCCO)c2n1	–	–	0	–	26	–	Negative	EC50 (YAC-1 [16]): 3 µM
C=CCn1c(=O)n(CCc2ccc(OC)c(OC)c2)c2nc(N)nc(O)c21	–	–	0	–	–	–	Negative	–
Nc1nc(O)c2nc3n(c2n1)COCCO3	–	–	0	–	6	Negative	Negative	–
C=CCn1c(=O)n([C@@H]2O[C@H](CO)[C@H]3OC(C)(CCC(=O)OCC)O[C@H]32)c2nc(N)nc(O)c21 (some centres not stated)	Negative	0	44	139	19	–	–	EC50 (YAC-1 [16]): 150 µM
C=CCn1c(=O)n([C@@H]2O[C@H](CO)[C@@H](O)[C@H]2O)c2nc(N)[nH]c(=O)c21 [LOXORIBINE]	–	100	100	3	100	–	–	Ratio (Mus musculus [11]): 22.8; Ratio (Mus musculus [17]): 48.9; Ratio (Mus musculus [18]): 52.2; Ratio (Mus musculus [19]): 18.9; Ratio (Mus musculus [20]): 7.7; Ratio (Mus musculus [21]): 11.8; Ratio (Mus musculus [22]): 19.5; Ratio (Mus musculus [23]): 27.6; Ratio (Mus musculus [24]): 9.3; Ratio (Mus musculus [25]): 12.7; Ratio (Mus musculus [26]): 38.6; Ratio (Mus musculus [15]): 29.6; EC50 (Mus musculus [5]): 10 µM; EC50 (YAC-1 [16]): 13 µM
CCCn1c(=O)n(C2OC(COP(=O)([O-])[O-])[C@@H](O)[C@H]2O)c2nc(N)nc(O)c21.[Li+].[Li+] (some centres not stated)	–	57	76	15	15	Negative	–	EC50 (Mus musculus [5]): 82 µM
C=CCn1c(=O)n(C2C[C@H](O)C(CO)O2)c2nc(N)nc(O)c21 (some centres not stated)	–	131	99	30	75	–	–	EC50 (Mus musculus [27]): 134 µM; EC50 (YAC-1 [16]): 100 µM
Cn1c(=O)n2c3c1c(=O)nc(N)n3CC1OC2[C@H](O)C1O (single isomer, unassigned)	Negative	0	9	–	6	Negative	Negative	–
Nc1nc(O)c2nc(S)n([C@H]3O[C@H](CO)[C@@H](O)[C@H]3O)c2n1	Negative	6	8	–	0	Negative	Negative	–
Nc1nc(O)c2c(n1)n(C1OC(CO)[C@@H](O)[C@H]1O)c(=O)n2Cc1ccc([N+](=O)[O-])cc1 (some centres not stated)	–	16	147	40	50	–	–	Ratio (Mus musculus [22]): 20.7; Ratio (Mus musculus [23]): 27.4 and 9.9; Ratio (Mus musculus [25]): 15.8; EC50 (Mus musculus [5]): 50 µM; EC50 (YAC-1 [16]): 48 µM
C=CCn1c(=O)n([C@@H](CO)OC(CO)CO)c2nc(N)nc(O)c21	–	6	0	–	–	–	Negative	EC50 (Mus musculus [5]): 37 µM
C=CCN1C(=C(C(=O)OCC)C(=O)OCC)N([C@H]2OC(CO)[C@H]3OC(C)(C)O[C@H]32)c2nc(N)nc(O)c21 (some centres not stated)	–	–	0	–	–	–	Negative	–
CCCn1c(=O)n(C2CCC(COC(C)=O)O2)c2nc(NC(C)=O)nc(O)c21 (configuration not stated)	–	11	100	154	0	Negative	–	EC50 (Mus musculus [5]): 80 µM
C=CCn1c(=O)n(C2OC(CO[Si](C)(C)C(C)(C)C)[C@@H](O)[C@H]2O)c2nc(N)nc(O)c21 (some centres not stated)	–	–	5	1	6	Negative	–	–
C=CCn1c(=O)n([C@@H]2O[C@H](CO)[C@H]3OC(C)(CCC(=O)NC)O[C@H]32)c2nc(N)nc(O)c21 (some centres not stated)	Negative	0	9	–	0	Negative	Negative	–
Nc1nc(O)c2c(n1)n(C1OC(CO)[C@@H](O)[C@H]1O)c(=O)n2Cc1ccc(Cl)c(Cl)c1 (some centres not stated)	Negative	0	55	–	15	–	Negative	EC50 (YAC-1 [16]): 110 µM

— ChEMBL document CHEMBL1127795, “Small-molecule immunostimulants. Synthesis and activity of 7,8-disubstituted guanosines and structurally related compounds” (1994)
